Converted amounts (≈) assume the structure as drawn.
Columns and labels:
Schistosoma mansoni = experiment: WHO-TDR: Schistosomiasis; assay type: functional; parameters: concentration or dose not given beside the values
Procedure, shortened: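 Values are reported as percent inhibition and IC50. They come from a whole-organism screen of a 10,000-compound diverse Life Chemicals library against larval and/or adult worms of Schistosoma mansoni, Puerto Rican strain. The library had been filtered for drug-likeness and reactive groups.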

Brugia malayi = experiment: WHO-TDR: Lymphatic Filariasis; assay type: functional; parameters: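 tested at 10 µM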
Procedure, shortened: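 Values are percent inhibition and IC50 from a whole-organism screen against Brugia malayi microfilariae. The compounds, 10,000 in all, came from a diverse Life Chemicals library filtered for drug-likeness and reactive groups.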

Trypanosoma cruzi = experiment: WHO-TDR: Chagas disease; assay type: functional, organism-based, Homo sapiens; details: MRC5
Procedure, shortened: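 Intracellular amastigotes of the Trypanosoma cruzi Tulahuen CL2 beta-galactosidase strain, grown in MRC-5SV2 human lung fibroblast host cells, were tested in a whole-organism screen. The compounds came from a 10,000-member diverse Life Chemicals library that had been filtered for drug-likeness and reactive groups. Previously published standard procedures were followed, with a reference drug as positive control, and potency is reported as IC50.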

Leishmania infantum = experiment: WHO-TDR: Leishmaniasis; assay type: functional, organism-based, Mus musculus; details: Macrophage
Procedure, shortened: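 Following previously published standard procedures, a whole-organism screen was run on Leishmania infantum MHOM/MA(BE)/67 amastigotes within murine peritoneal macrophages, with a reference drug as positive control. The 10,000 compounds tested formed a diverse Life Chemicals library filtered for drug-likeness and reactive groups. Potency against the parasite is reported as IC50.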

Onchocerca ochengi = experiment: WHO-TDR: Onchocerciasis; assay type: functional; parameters: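 at 12.5 µM on microfilariae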
Procedure, shortened: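 Values are reported as percent inhibition and as IC50. They come from a whole-organism screen of a 10,000-compound diverse Life Chemicals library against microfilariae of Onchocerca ochengi or Onchocerca lienalis. The screen followed previously published standard procedures, with reference drugs as positive controls.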

Plasmodium falciparum K1 = experiment: WHO-TDR: Malaria; assay type: functional, organism-based, Homo sapiens; details: Erythrocyte
Procedure, shortened: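 Following previously published standard procedures, with a reference drug serving as positive control, compounds were tested on the Plasmodium falciparum K1 strain inside human red blood cells. The 10,000-compound diverse set came from Life Chemicals after filtering for drug-likeness and reactive groups. Potency against the parasite appears as IC50.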

[1] = test system: Trypanosoma brucei brucei; experiment: WHO-TDR: Human African Trypanosomiasis (HAT); assay type: functional, organism-based; details: Squib-427
Procedure, shortened: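 Bloodstream forms of the Trypanosoma brucei Squib 427 strain were tested in a whole-organism screen with a diverse library from Life Chemicals of 10,000 compounds. Before screening, the library was filtered for drug-likeness and for reactive groups. The assay used previously published standard procedures and included reference drugs as positive controls. Potency against the parasite is expressed as IC50.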

[2] = WHO-TDR: Cytotoxicity; assay type: toxicity, cell-based; details: human, MRC5 cells

SMILES | IC50 (Leishmania infantum) | IC50 (Plasmodium falciparum K1) | IC50 [1] | % Inhibition (Schistosoma mansoni) | % Inhibition (Brugia malayi) | IC50 (Trypanosoma cruzi) | % Inhibition (Onchocerca ochengi) | IC50 [2]
COc1cccc(OCC(=O)N2CCN(c3nccn3-c3cccc(Cl)c3)CC2)c1 | 0.45 µg/mL (≈ 1.05 µM) | 12.2 µg/mL (≈ 28.5 µM) | 4.61 µg/mL (≈ 10.8 µM) | 0% | 0% | 9.15 µg/mL (≈ 21.4 µM) | 0% | > 13.9 µg/mL
COc1ccc(CC(=O)N2CCN(c3nccn3-c3cccc(Cl)c3)CC2)cc1OC | 0.464 µg/mL (≈ 1.05 µM) | > 14.3 µg/mL | > 14.3 µg/mL | 16.7% | 0% | > 14.3 µg/mL | 0% | > 14.3 µg/mL
O=C(Cc1cccs1)N1CCN(c2nccn2-c2cccc(Cl)c2)CC1 | 0.411 µg/mL (≈ 1.06 µM) | 12 µg/mL (≈ 31.1 µM) | 4.77 µg/mL (≈ 12.3 µM) | 0% | 0% | 7.14 µg/mL (≈ 18.5 µM) | 50% | > 12.7 µg/mL
Cn1ccnc1N1CCN(CC(=O)Nc2ccccc2C(F)(F)F)CC1 | 0.357 µg/mL (≈ 0.972 µM) | > 11 µg/mL | > 11 µg/mL | 0% | 0% | > 11 µg/mL | 0% | > 11 µg/mL
Cn1ccnc1N1CCN(CC(=O)Nc2ccc(OC(F)(F)F)cc2)CC1 | 0.372 µg/mL (≈ 0.97 µM) | > 11.5 µg/mL | 5.13 µg/mL (≈ 13.4 µM) | 0% | 0% | > 11.5 µg/mL | 50% | > 11.5 µg/mL
CCn1ccnc1N1CCN(CC(=O)NC2CCCCC2)CC1 | 0.381 µg/mL (≈ 1.19 µM) | > 11.8 µg/mL | > 11.8 µg/mL | 0% | 0% | > 11.8 µg/mL | 0% | > 11.8 µg/mL
Cc1ccc(NC(=O)CN2CCN(c3nccn3-c3ccccc3F)CC2)cc1 | > 11.8 µg/mL | 6.19 µg/mL (≈ 15.7 µM) | 5.48 µg/mL (≈ 13.9 µM) | 0% | 0% | 11.2 µg/mL (≈ 28.6 µM) | 100% | > 11.8 µg/mL
O=C(CN1CCN(c2nccn2-c2cccc(Cl)c2)CC1)N1CCc2ccccc21 | 0.481 µg/mL (≈ 1.14 µM) | 7.54 µg/mL (≈ 17.9 µM) | 4.69 µg/mL (≈ 11.1 µM) | 0% | 0% | 5.05 µg/mL (≈ 12 µM) | 75% | 14.2 µg/mL (≈ 33.6 µM)
O=C(CN1CCN(c2nccn2-c2cccc(Cl)c2)CC1)Nc1ccc(F)cc1F | 4.9 µg/mL (≈ 11.4 µM) | 12.6 µg/mL (≈ 29.2 µM) | 4.79 µg/mL (≈ 11.1 µM) | 0% | 0% | 4.67 µg/mL (≈ 10.8 µM) | 100% | > 15.1 µg/mL
CC(C)(C)C(=O)N1CCc2ccc(NC(=O)Cc3cccs3)cc21 | 0.333 µg/mL (≈ 0.972 µM) | > 10.3 µg/mL | > 10.3 µg/mL | 0% | 0% | 4.11 µg/mL (≈ 12 µM) | 50% | > 10.3 µg/mL
CC(=O)N1CCc2ccc(NC(=O)c3ccc(F)c(F)c3)cc21 | 0.307 µg/mL (≈ 0.971 µM) | > 9.49 µg/mL | > 9.49 µg/mL | 8.3% | 0% | 2.93 µg/mL (≈ 9.25 µM) | 75% | > 9.49 µg/mL
CC(=O)N1CCc2ccc(NC(=O)c3ccc(C(C)(C)C)cc3)cc21 | > 10.1 µg/mL | > 10.1 µg/mL | > 10.1 µg/mL | 16.7% | 0% | 0.3 µg/mL (≈ 0.892 µM) | 0% | > 10.1 µg/mL
CCn1nc(C)cc1C(=O)N1CCN(c2nc3c(C)ccc(C)c3s2)CC1 | > 11.5 µg/mL | > 11.5 µg/mL | > 11.5 µg/mL | 16.7% | 0% | > 11.5 µg/mL | 100% | > 11.5 µg/mL
CCn1ccc(C(=O)Nc2nc(C(C)(C)C)cs2)n1 | > 8.35 µg/mL | > 8.35 µg/mL | > 8.35 µg/mL | 16.7% | 0% | > 8.35 µg/mL | 100% | > 8.35 µg/mL
CCn1ccc(C(=O)Nc2ccc(C)cc2C(=O)c2ccccc2)n1 | > 10 µg/mL | > 10 µg/mL | > 10 µg/mL | 0% | 0% | > 10 µg/mL | 100% | > 10 µg/mL
CCn1nc(C(=O)Nc2nnc(-c3ccc4c(c3)CCCC4)o2)cc1C | > 10.5 µg/mL | > 10.5 µg/mL | > 10.5 µg/mL | 16.7% | 0% | > 10.5 µg/mL | 100% | > 10.5 µg/mL
CCn1nc(C(=O)Nc2nnc(CCSc3ccccc3)o2)cc1C | > 10.7 µg/mL | > 10.7 µg/mL | > 10.7 µg/mL | 0% | 0% | > 10.7 µg/mL | 100% | > 10.7 µg/mL
CS(=O)(=O)N1CCCCC1C(=O)Nc1nc(-c2nc3ccccc3s2)cs1 (stereo not drawn) | > 12.7 µg/mL | > 12.7 µg/mL | > 12.7 µg/mL | 0% | 0% | > 12.7 µg/mL | 100% | > 12.7 µg/mL
CCOC(=O)c1sc(NC(=O)C2CCCCN2S(C)(=O)=O)cc1C (stereo not drawn) | > 11.2 µg/mL | > 11.2 µg/mL | 3.82 µg/mL (≈ 10.2 µM) | 0% | 0% | 3.69 µg/mL (≈ 9.86 µM) | 100% | > 11.2 µg/mL
CS(=O)(=O)N1CCCC1C(=O)Nc1nc(-c2ccc(Cl)s2)cs1 (stereo not drawn) | > 11.8 µg/mL | 3.6 µg/mL (≈ 9.18 µM) | > 11.8 µg/mL | 0% | 0% | > 11.8 µg/mL | 100% | > 11.8 µg/mL
CCOC(=O)c1sc(NC(=O)C2CCCN2S(C)(=O)=O)nc1-c1ccccc1 (stereo not drawn) | > 12.7 µg/mL | > 12.7 µg/mL | > 12.7 µg/mL | 0% | 0% | > 12.7 µg/mL | 100% | > 12.7 µg/mL

The next lines start with results.

IC50 (Leishmania infantum) | IC50 (Plasmodium falciparum K1) | IC50 [1] | SMILES | % Inhibition (Schistosoma mansoni) | % Inhibition (Brugia malayi) | IC50 (Trypanosoma cruzi) | % Inhibition (Onchocerca ochengi) | IC50 [2]
0.402 µg/mL (≈ 1.18 µM) | > 12.4 µg/mL | > 12.4 µg/mL | CCn1ccnc1N1CCN(CC(=O)NCc2ccc(C)cc2)CC1 | 0% | 0% | > 12.4 µg/mL | 0% | > 12.4 µg/mL
0.404 µg/mL (≈ 0.97 µM) | > 12.5 µg/mL | > 12.5 µg/mL | O=C(Nc1ccc2c(c1)N(C(=O)c1cccs1)CC2)c1cc2ccccc2oc1=O | 16.7% | 0% | > 12.5 µg/mL | 0% | > 12.5 µg/mL
> 12.7 µg/mL | 11.5 µg/mL (≈ 27.1 µM) | > 12.7 µg/mL | COc1cc(C(=O)Nc2ccc3c(c2)N(C(=O)c2ccco2)CC3)cc(OC)c1OC | 16.7% | 0% | > 12.7 µg/mL | 100% | 2.08 µg/mL (≈ 4.91 µM)
0.317 µg/mL (≈ 0.971 µM) | > 9.79 µg/mL | > 9.79 µg/mL | O=C(Nc1ccc2c(c1)N(C(=O)C1CCCO1)CC2)c1ccco1 (stereo not drawn) | 0% | 0% | > 9.79 µg/mL | 0% | > 9.79 µg/mL
> 11.8 µg/mL | > 11.8 µg/mL | > 11.8 µg/mL | COc1ccc(Cl)cc1NC(=O)CSc1ccc(NC(=O)C2CC2)nn1 | 33.3% | 0% | > 11.8 µg/mL | 100% | > 11.8 µg/mL
> 9.55 µg/mL | 0.955 µg/mL (≈ 3 µM) | > 9.55 µg/mL | CCn1ccc(C(=O)Nc2ccc3nc(SC)sc3c2)n1 | 0% | 0% | > 9.55 µg/mL | 100% | > 9.55 µg/mL
> 12.2 µg/mL | > 12.2 µg/mL | 3.12 µg/mL (≈ 7.67 µM) | CC(=O)c1sc(NC(=O)C2CCCCN2S(C)(=O)=O)nc1-c1ccccc1 (stereo not drawn) | 0% | 0% | 4.06 µg/mL (≈ 9.97 µM) | 100% | > 12.2 µg/mL
> 11.5 µg/mL | > 11.5 µg/mL | 5.4 µg/mL (≈ 14.1 µM) | CS(=O)(=O)N1CCCCC1C(=O)Nc1nc(-c2ccc(F)cc2)cs1 (stereo not drawn) | 0% | 0% | 3.82 µg/mL (≈ 9.95 µM) | 100% | > 11.5 µg/mL
> 12.2 µg/mL | > 12.2 µg/mL | > 12.2 µg/mL | CS(=O)(=O)N1CCCCC1C(=O)Nc1nc2c(Cl)c(Cl)ccc2s1 (stereo not drawn) | 0% | 0% | > 12.2 µg/mL | 100% | > 12.2 µg/mL
> 11 µg/mL | > 11 µg/mL | 3.09 µg/mL (≈ 8.4 µM) | CCc1cccc2sc(NC(=O)C3CCCCN3S(C)(=O)=O)nc12 (stereo not drawn) | 0% | 0% | 3.8 µg/mL (≈ 10.3 µM) | 100% | > 11 µg/mL
